Source: PubChem BioAssay
Compounds with a hit are over-represented: about 2% of the library has one in this group of screens.
MEX-5 binding – C. elegans MEX-5 TCR-2 RNA binding activity | MEX-5/FITC-TCR2 RNA binding, fluorescence polarization; active compounds read low | Q9XUB2 | activity score (negative = inhibition of binding), % at 10 µM | AID 1832 | actives 0.38% (n = 300,000);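 active = inhibition past about -25% in most replicates, and total fluorescence under double the plate's negative control median, limit read from the data; inconclusive = replicates evenly split on the limit, or fluorescence at least double controls; inactive = too little inhibition in most replicates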;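 note: 0% = DMSO and -100% = 5 µM competing unlabeled TCR2 RNA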
Runt-SMMHC FRET – blocks binding of human RUNX1 Runt domain to CBFb-SMMHC; Cerulean-Runt/Venus-CBFb-SMMHC FRET ratio 530/480, 1 h; AID 1434; actives 0.74% (n = 220,000); inhibition, % at 20 µM; Q01196+Q13951;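 active = mean inhibition across duplicate retests at 20 µM reaching about 50%, limit read from the data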;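 note: 0% = DMSO wells and 100% = wells with excess untagged CBFb-SMMHC; inhibitors lower the FRET ratio by blocking Runt binding to CBFb-SMMHC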
Target sequence (Q01196 whole entry, looked up, the tested form may be a part): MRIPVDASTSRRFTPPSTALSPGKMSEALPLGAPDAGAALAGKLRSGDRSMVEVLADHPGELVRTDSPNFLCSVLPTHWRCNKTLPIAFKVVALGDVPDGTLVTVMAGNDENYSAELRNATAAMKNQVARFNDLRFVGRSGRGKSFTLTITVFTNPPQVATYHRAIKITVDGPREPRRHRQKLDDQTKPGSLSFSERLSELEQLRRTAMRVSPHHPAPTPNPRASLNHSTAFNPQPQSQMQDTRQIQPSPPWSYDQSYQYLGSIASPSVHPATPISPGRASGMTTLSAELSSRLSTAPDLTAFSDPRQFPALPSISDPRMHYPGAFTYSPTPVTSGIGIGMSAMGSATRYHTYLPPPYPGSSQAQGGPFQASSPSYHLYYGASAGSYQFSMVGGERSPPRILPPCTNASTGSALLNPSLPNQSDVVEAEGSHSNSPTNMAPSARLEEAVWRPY
Target sequence (Q13951 whole entry, looked up, the tested form may be a part): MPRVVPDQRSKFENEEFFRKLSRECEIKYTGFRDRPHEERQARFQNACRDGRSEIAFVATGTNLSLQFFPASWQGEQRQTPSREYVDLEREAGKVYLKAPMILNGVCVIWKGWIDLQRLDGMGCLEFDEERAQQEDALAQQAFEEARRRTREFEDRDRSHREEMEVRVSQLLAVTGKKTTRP
PKD1 inh – PKD1 (human) kinase inhibition | PKD1 kinase fluorescence polarization assay | inhibition, % (no concentration beside the values) | actives 0.056% (n = 200,000) | AID 797
Runt-CBFb FRET – inhibitors of human RUNX1 Runt domain binding to CBFb; actives 0.46% (n = 220,000); inhibition, % at 20 µM; Cerulean-Runt/Venus-CBFb FRET ratio 530/480, 1 h; Q01196+Q13951;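 active = inhibition over about 50% at 20 µM in the single-dose screen, limit read from the data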;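 note: 0% = DMSO wells and 100% = excess unlabeled CBFb competitor control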
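Assay system: Cerulean-Runt domain / Medium: Tris 50 mM pH 7.5, KCl, K2SO4, 0.01% BSA / Timing: protein complex preformed 1 h, compound exposure 1 h, room temperature, dark / Measured by: FRET, excitation 422 nm, emission at 530 and 480 nm / Evaluation: loss of energy transfer signal / Control set: 5 µM unlabeled CBFb as full-inhibition high control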
RanGTP-Impb inh – disruptors of Ran-importin-beta complex formation – biochemical, FRET, CFP-Ran, YFP-importin-beta, homogeneous, primary screen | inhibition, % (no concentration beside the values) | AID 2216 | actives 1.1% (n = 300,000) | cell-free CFP-Ran/YFP-importin-beta FRET ratio;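 active = more than half of the replicate wells show a fall in the fluorescence ratio signal beyond about 16%, limit read from the data, passing the limit was not always enough; inconclusive = exactly half of the replicate wells pass the set limit; inactive = fewer than half of replicates pass the limit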;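 note: 0% = DMSO wells and 100% = Ran loaded with GDP instead of GTP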
EBV gp42 inh – blocks Epstein-Barr virus glycoprotein 42 binding; Fluorescence polarization binding assay, mP read-out; AID 1085; actives 0.42% (n = 220,000); inhibition, % (tested at 21.74 µM)
Starred values were filed as active, the others as inactive; ? = inconclusive; nt = no result shown. Cut-off read from the data, not from the text of the source, unless noted: active = inhibition above about 50%; inactive = the rest.

SMILES	MEX-5 binding	Runt-SMMHC FRET	PKD1 inh	Runt-CBFb FRET	RanGTP-Impb inh	EBV gp42 inh
CCCNC(=O)Cn1sc2nc(C)cc(C)c2c1=O	3	60*	nt	14	-4	-20
c1coc(C2=NCCc3ccccc32)c1	1	nt	nt	nt	-3	nt
Cc1ccc(-c2cc3nc(C)cc(NCc4ccco4)n3n2)cc1	-3	14	-6	5	38*	-4
COc1cccc(NC(=O)CNC(=O)c2ccc(C)o2)c1	-2	nt	nt	nt	-1	nt
Cc1ccc(-c2cc(C(=O)N3CCCc4ccccc43)c3ccccc3n2)cc1	0	-1	-10	-1	-3	-2
COC(=O)C1=C(C)N(c2cc(C)cc(C)c2)/C(=C/c2ccco2)C1=O	-2	-5	-10	2	?	-1
CC(NC(=O)OCc1ccccc1)C(=O)Oc1cc2oc(=O)cc(-c3ccccc3)c2cc1Cl (stereo not drawn)	-1	60*	-7	19	-6	-20
C=CCOc1ccc(C2C(C#N)=C(N)N(Nc3ccccc3)C3=C2C(=O)CCC3)cc1OC (stereo not drawn)	4	104*	-12	89*	7	-4
Cc1cc(/C=C2\SC(=S)N(Cc3ccco3)C2=O)c(C)n1-c1cccnc1	-62*	-163	-6	-32	21*	122*
COc1ccc(F)cc1C(=O)C1CCCN(Cc2c(C)n(C)n(-c3ccccc3)c2=O)C1 (stereo not drawn)	-1	-1	-1	1	-1	-15
O=C(NN1C(=O)C2C3CCC(O3)C2C1=O)c1ccco1 (stereo not drawn)	0	3	-4	-3	1	-18
Cc1ccc(NNC(=O)c2ccno2)c(C)c1	0	0	nt	1	3	-5
CN1CCc2c(sc(NC(=O)Cc3ccc(F)cc3)c2C(N)=O)C1	-2	nt	nt	nt	131*	nt
O=C(CCc1ccc(S(=O)(=O)N2CCOCC2)cc1)Nc1nccs1	2	147	-4	104*	1	2
Cc1nc(N/N=C/c2ccc(Br)cc2)cc(N2CCOCC2)n1	2	nt	nt	nt	3	nt
Cc1cc(/C=N/NC(N)=S)c(O)c(/C=N/NC(N)=S)c1	-4	43	nt	-137	60*	147*
O=c1cc(N2CCN(Cc3ccccc3)CC2)[nH]c(=O)n1Cc1ccc(F)cc1	-1	-1	-11	2	42*	4
O=C(NN=C(Cc1ccccc1)Cc1ccccc1)C1CC1	-2	-8	-2	2	34*	-11
Cc1ccc2c(CN3CCN(CCO)CC3)cc(=O)oc2c1C	4	1	-3	2	-2	-12
CSC1=NSC2=NC(=O)/C(=C/c3coc4ccccc4c3=O)C(=N)N12	nt	-64	-15	-40	nt	74*
COc1ccc(CN(Cc2nc3ccccc3c(=O)[nH]2)C(=O)c2ccco2)cc1	0	nt	nt	nt	-4	nt
Cc1nn(-c2ccccc2)c(Cl)c1/C=N/Nc1ccc(S(=O)(=O)Nc2ccccc2C(=O)O)cc1[N+](=O)[O-]	0	-31	9	-20	-2	73*
CCOC(=O)c1cc2c(=O)n3cccc(C)c3nc2n(CCOC)c1=NC(=O)c1ccncc1	nt	nt	-8	nt	nt	nt
O=C(NCc1ccco1)c1c2c(nc3ccccc13)CCC2	-1	12	-6	5	7	62*
O=C(NCc1nnnn1-c1ccc(F)c(F)c1)c1ccc(S(=O)(=O)N2CCOCC2)cc1	0	nt	nt	nt	?	nt
SMILES	MEX-5 binding	Runt-SMMHC FRET	PKD1 inh	Runt-CBFb FRET	RanGTP-Impb inh	EBV gp42 inh
CCC(=O)N1N=C(c2cccs2)CC1c1ccco1 (stereo not drawn)	0	1	2	2	-5	-1
c1ccc(-c2nnc(-c3ccccn3)s2)nc1	-6	-6	nt	20	4	-15
CC(=O)N=c1c(C#N)cc2c(=O)n3cccc(C)c3nc2n1Cc1ccco1	-4	88*	nt	10	80*	-11
Cc1nn(-c2ccccc2)c(N2CCCC2)c1/C=C1\N=C(c2ccccc2)OC1=O	2	-42	-15	-21	9	117*
C/C(=N\NC(=O)c1cc(C)nc2ccccc12)c1ccco1	2	-2	9	-3	2	-8
O=c1cc(-c2ccc(O)cc2)oc2cc(O)c(C3OC(CO)C(O)C(O)C3O)c(O)c12 (stereo not drawn)	-6	87*	4	38	7	-5
Cn1nc(-c2ccc(Cl)cc2)c2cc(C(=O)NCCN3CCOCC3)sc21	1	-4	3	3	136*	1
Cc1ccc(NC(=O)CSC(C)c2nc3ccccc3c(=O)[nH]2)cc1 (stereo not drawn)	0	nt	nt	nt	-2	nt
